In ChEMBL document CHEMBL3826878, “Design, synthesis, molecular docking and biological evaluation of thiophen-2-iminothiazolidine derivatives for use against Trypanosoma cruzi” (Bioorg Med Chem, 2016):
pIC50: −log10 of the molar value.

What was measured:
Trypanosoma cruzi [1] = experiment: Antitrypanosomal activity against amastigote stage of Trypanosoma cruzi CA-I/72 infected in mouse C2C12 cells at 10 uM measured after 3 days by DAPI staining-based assay relative to control; assay type: functional; conditions: CA-I/72, C2C12, 72 h
How it was run: (§1)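 T. cruzi CA-I/72 trypomastigotes harvested from infected C2C12 myocytes 7 days post-infection, mixed with C2C12 cells (1:15 host:parasite), treated immediately with serially diluted compound; 3 days incubation, paraformaldehyde fixation, DAPI staining, automated high-content imaging. Activity normalized to untreated wells and 10 uM benznidazole; host viability as C2C12 count relative to untreated wells.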

[2] = (§2) Cytotoxicity against mouse J774 cells assessed as cell viability at 10 uM measured after 24 hrs by MTT assay; assay type: cell-based; conditions: J774 cells, read-out: Activity
How it was run: (§3)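 J774 macrophages seeded in RPMI-1640 with 10% FBS for 16 hours, exposed 24 h at 37 °C to compound (10–100 umol/L range) in 0.01% DMSO vehicle; MTT (5 mg/mL) 4 h, formazan dissolved in DMSO, absorbance 540 nm. Viability as percent of untreated cells; three wells per treatment.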

[3] = target: Cruzipain (Trypanosoma cruzi) (UniProt P25779); experiment: Inhibition of Trypanosoma cruzi cruzain at 100 uM using Z-Phe-Arg-aminomethylcoumarin as substrate measured after 5 mins by spectrofluorimetry
Sequence of Cruzipain (Trypanosoma cruzi) (P25779 123-467 limits assumed): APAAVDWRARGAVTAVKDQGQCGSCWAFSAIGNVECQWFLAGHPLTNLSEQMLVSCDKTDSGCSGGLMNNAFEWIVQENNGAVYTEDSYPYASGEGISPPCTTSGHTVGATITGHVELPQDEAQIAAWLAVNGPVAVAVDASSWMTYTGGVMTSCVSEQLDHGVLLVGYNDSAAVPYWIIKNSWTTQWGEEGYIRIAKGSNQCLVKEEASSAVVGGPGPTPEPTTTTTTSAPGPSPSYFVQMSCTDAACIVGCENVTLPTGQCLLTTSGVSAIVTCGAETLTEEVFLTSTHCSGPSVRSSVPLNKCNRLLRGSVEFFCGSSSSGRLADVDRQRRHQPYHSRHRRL
How it was run: (§4)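 Recombinant cruzain (0.5 nM, MMTS-protected, anion-exchange purified) in 0.1 M sodium acetate pH 5.5 with 0.1 mM beta-mercaptoethanol and 2.5 uM Z-FR-AMC, read fluorimetrically over 5 min; activity from initial rate versus DMSO control. Triton X-100 0.01% standard; detergent-sensitivity tests used 0.01% vs 0.1%. Run with and without 10 min pre-incubation; two independent experiments in triplicate; E64 100 uM positive control.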

Trypanosoma cruzi [4] = experiment: Antitrypanosomal activity against trypomastigote stage of Trypanosoma cruzi Y at 25 uM measured after 24 hrs using propidium iodide by neubauer chamber method relative to control; assay type: functional
How it was run: (§5)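 Y strain trypomastigotes from LLC-MK2 culture supernatant, 4.0 × 10^5 per well, exposed to five compound concentrations (DMSO solutions) for 24 h at 37 °C, 5% CO2; propidium iodide 400 ng/mL for 5 min, then viable motile parasites counted in a Neubauer chamber. Percent inhibition versus untreated cultures.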

[5] = target: Cruzipain (Trypanosoma cruzi) (UniProt P25779); experiment: Inhibition of Trypanosoma cruzi cruzain at 100 uM pre-incubated for 10 mins followed by addition of Z-Phe-Arg-aminomethylcoumarin as substrate measured after 5 mins by spectrofluorimetry; how it was run: as §4
Trypanosoma cruzi [6] = experiment: Antitrypanosomal activity against amastigote stage of Trypanosoma cruzi CA-I/72 infected in mouse C2C12 cells measured after 3 days by DAPI staining-based assay; assay type: functional, organism-based; conditions: CA-I/72, C2C12, 72 h; how it was run: as §1
[7] = target: Cruzipain (Trypanosoma cruzi) (UniProt P25779); experiment: Inhibition of Trypanosoma cruzi cruzain at 6.25 uM using Z-Phe-Arg-aminomethylcoumarin as substrate measured after 5 mins in presence of 0.01% triton by spectrofluorimetry; how it was run: as §4
Cruzipain = Cruzipain (Trypanosoma cruzi, UniProt P25779); experiment: Inhibition of Trypanosoma cruzi cruzain using Z-Phe-Arg-aminomethylcoumarin as substrate measured after 5 mins by spectrofluorimetry
Sequence of Cruzipain (P25779 whole entry): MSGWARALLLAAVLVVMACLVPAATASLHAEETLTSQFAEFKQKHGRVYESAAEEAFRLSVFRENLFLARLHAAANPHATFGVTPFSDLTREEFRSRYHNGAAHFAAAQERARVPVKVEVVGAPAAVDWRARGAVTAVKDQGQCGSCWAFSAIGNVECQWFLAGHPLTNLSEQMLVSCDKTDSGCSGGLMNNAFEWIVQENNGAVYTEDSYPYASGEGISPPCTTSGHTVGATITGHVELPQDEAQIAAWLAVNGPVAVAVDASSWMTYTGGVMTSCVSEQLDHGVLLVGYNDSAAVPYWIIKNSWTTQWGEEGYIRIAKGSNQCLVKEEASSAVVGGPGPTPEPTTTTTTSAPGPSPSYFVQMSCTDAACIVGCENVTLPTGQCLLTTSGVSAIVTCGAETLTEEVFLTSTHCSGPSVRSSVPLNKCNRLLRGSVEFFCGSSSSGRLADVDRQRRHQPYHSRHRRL
How it was run: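 IC50 for cruzain: 10 min enzyme–compound pre-incubation, then 0.5 nM cruzain with 2.5 uM Z-FR-AMC in 0.1 M sodium acetate pH 5.5, 0.1 mM beta-mercaptoethanol, 0.01% Triton X-100, fluorescence over 5 min; at least nine compound concentrations in triplicate, two independent experiments, curves fitted for IC50.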

[8] = target: Cruzipain (Trypanosoma cruzi) (UniProt P25779); experiment: Inhibition of Trypanosoma cruzi cruzain at 6.25 uM using Z-Phe-Arg-aminomethylcoumarin as substrate measured after 5 mins in presence of 0.1% triton by spectrofluorimetry; how it was run: as §4
[9] = target: Cruzipain (Trypanosoma cruzi) (UniProt P25779); experiment: Inhibition of Trypanosoma cruzi cruzain at 100 uM using Z-Phe-Arg-aminomethylcoumarin as substrate measured after 5 mins in presence of 0.01% triton by spectrofluorimetry; how it was run: as §4
[10] = target: Cruzipain (Trypanosoma cruzi) (UniProt P25779); experiment: Inhibition of Trypanosoma cruzi cruzain at 100 uM using Z-Phe-Arg-aminomethylcoumarin as substrate measured after 5 mins in presence of 0.1% triton by spectrofluorimetry; how it was run: as §4
J774 = experiment: as §2; assay type: cell-based; conditions: j774, 24 h, 10 µM; how it was run: as §3
[11] = target: Cruzipain (Trypanosoma cruzi) (UniProt P25779); experiment: Inhibition of Trypanosoma cruzi cruzain at 50 uM using Z-Phe-Arg-aminomethylcoumarin as substrate measured after 5 mins by spectrofluorimetry; how it was run: as §4
[12] = target: Cruzipain (Trypanosoma cruzi) (UniProt P25779); experiment: Inhibition of Trypanosoma cruzi cruzain at 50 uM using Z-Phe-Arg-aminomethylcoumarin as substrate measured after 5 mins in presence of BSA by spectrofluorimetry
How it was run: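 Cruzain aggregation test: compound pre-incubated with 2 mg/mL BSA, then cruzain (0.5 nM) activity on 2.5 uM Z-FR-AMC in 0.1 M sodium acetate pH 5.5, 0.1 mM beta-mercaptoethanol, 0.01% Triton X-100, monitored 5 min by fluorescence; inhibition from initial rate against DMSO control.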

[13] = target: Cruzipain (Trypanosoma cruzi) (UniProt P25779); experiment: Inhibition of Trypanosoma cruzi cruzain at 50 uM using Z-Phe-Arg-aminomethylcoumarin as substrate measured after 5 mins in presence of 0.01% triton by spectrofluorimetry; how it was run: as §4
[14] = target: Cruzipain (Trypanosoma cruzi) (UniProt P25779); experiment: Inhibition of Trypanosoma cruzi cruzain at 50 uM using Z-Phe-Arg-aminomethylcoumarin as substrate measured after 5 mins in presence of 0.1% triton by spectrofluorimetry; how it was run: as §4
[15] = target: Cruzipain (Trypanosoma cruzi) (UniProt P25779); experiment: Inhibition of Trypanosoma cruzi cruzain at 25 uM pre-incubated for 10 mins followed by addition of Z-Phe-Arg-aminomethylcoumarin as substrate measured after 5 mins by spectrofluorimetry; how it was run: as §4
[16] = target: Cruzipain (Trypanosoma cruzi) (UniProt P25779); experiment: Inhibition of Trypanosoma cruzi cruzain at 25 uM using Z-Phe-Arg-aminomethylcoumarin as substrate measured after 5 mins by spectrofluorimetry; how it was run: as §4
Trypanosoma cruzi [17] = experiment: Antitrypanosomal activity against trypomastigote stage of Trypanosoma cruzi Y measured after 24 hrs using propidium iodide by neubauer chamber method; assay type: functional, organism-based; how it was run: as §5
[18] = target: Cruzipain (Trypanosoma cruzi) (UniProt P25779); experiment: Inhibition of Trypanosoma cruzi cruzain at 50 uM pre-incubated for 10 mins followed by addition of Z-Phe-Arg-aminomethylcoumarin as substrate measured after 5 mins by spectrofluorimetry; how it was run: as §4

## CC(C)OC(=O)c1c(NC(=S)Nc2ccccc2)sc2c1CCCC2
Trypanosoma cruzi [1]
  inhibition at 10 µM: 59.6%
[2]
  viability at 24 h, 10 µM: > 50%
[3]
  inhibition: 43%
Trypanosoma cruzi [4]
  inhibition at 25 µM: 5.8%
[5]
  inhibition: 74%
Trypanosoma cruzi [6]
  pIC50: 5.06

## C=CCn1c(-c2ccccc2)cs/c1=N\c1sc2c(c1C(=O)OCC)CCCC2
[7]
  inhibition: 62%
Trypanosoma cruzi [1]
  inhibition at 10 µM: 53.1%
Cruzipain
  pIC50: 5.62
[2]
  viability at 24 h, 10 µM: > 50%
[3]
  inhibition: 87%
Trypanosoma cruzi [4]
  inhibition at 25 µM: 5.1%
[8]
  inhibition: 55%
[5]
  inhibition: 97%
Trypanosoma cruzi [6]
  pIC50: 5.01

## C=CCn1c(-c2ccccc2)cs/c1=N\c1sc2c(c1C(=O)OC(C)C)CCCC2
Trypanosoma cruzi [1]
  inhibition at 10 µM: 36%
[3]
  inhibition: 29%
Trypanosoma cruzi [4]
  inhibition at 25 µM: 6.1%
[5]
  inhibition: 67%

## CCOC(=O)c1c(/N=C2\SC(CC(=O)O)C(=O)N2c2ccccc2)sc2c1CCCC2 (stereo not given)
[9]
  inhibition: 5.4%
Trypanosoma cruzi [1]
  inhibition at 10 µM: 37.4%
Cruzipain
  pIC50: 3.92
[3]
  inhibition: 66%
Trypanosoma cruzi [4]
  inhibition at 25 µM: 6.4%
[5]
  inhibition: 86%
[10]
  inhibition: 18%

## CCOC(=O)c1c(/N=C2\SC(C(=O)OCC)C(=O)N2c2ccccc2)sc2c1CCCC2 (stereo not given)
Trypanosoma cruzi [1]
  inhibition at 10 µM: 0.43%
[3]
  inhibition: 46%
Trypanosoma cruzi [4]
  inhibition at 25 µM: 9%
[5]
  inhibition: 66%

## C=CCN1C(=O)CS/C1=N\c1sc2c(c1C(=O)OCC)CCCC2
Trypanosoma cruzi [1]
  inhibition at 10 µM: 17%
[3]
  inhibition: 23%
Trypanosoma cruzi [4]
  inhibition at 25 µM: 4.5%
[5]
  inhibition: 40%

## C=CCNC(=S)Nc1sc2c(c1C(=O)OCC)CCCC2
Trypanosoma cruzi [1]
  inhibition at 10 µM: 11.9%
[3]
  inhibition: 29%
Trypanosoma cruzi [4]
  inhibition at 25 µM: 11.9%
[5]
  inhibition: 41%

## CCOC(=O)c1c(NC(=S)Nc2ccccc2)sc2c1CCCC2
Trypanosoma cruzi [1]
  inhibition at 10 µM: 47%
[3]
  inhibition: 12%
Trypanosoma cruzi [4]
  inhibition at 25 µM: 1.6%
[5]
  inhibition: 4%

## CC(C)OC(=O)c1c(/N=C2\SCC(=O)N2c2ccccc2)sc2c1CCCC2
Trypanosoma cruzi [1]
  inhibition at 10 µM: 39.4%
J774
  Activity: Toxic
[3]
  inhibition: 33%
Trypanosoma cruzi [4]
  inhibition at 25 µM: 27%
[5]
  inhibition: 72%
Trypanosoma cruzi [6]
  pIC50: 5.16

## C=CCNC(=S)Nc1sc2c(c1C(=O)OC(C)C)CCCC2
Trypanosoma cruzi [1]
  inhibition at 10 µM: 37.8%
[3]
  inhibition: 29%
Trypanosoma cruzi [4]
  inhibition at 25 µM: 15.1%
[5]
  inhibition: 34%

## CC(C)C[C@H](NC(=O)[C@H]1O[C@@H]1C(=O)O)C(=O)NCCCCN=C(N)N [E-64]
Cruzipain
  pIC50: 6.40

## CC(C)OC(=O)c1c(/N=C2\SC(CC(=O)O)C(=O)N2c2ccccc2)sc2c1CCCC2 (stereo not given)
Trypanosoma cruzi [1]
  inhibition at 10 µM: 43.5%
[3]
  inhibition: 32%
Trypanosoma cruzi [4]
  inhibition at 25 µM: 6.4%
[5]
  inhibition: 77%

## C=CCN1C(=O)C(CC(=O)O)S/C1=N\c1sc2c(c1C(=O)OCC)CCCC2 (stereo not given)
Trypanosoma cruzi [1]
  inhibition at 10 µM: 13.8%
Cruzipain
  pIC50: 4.30
[11]
  inhibition: 50%
[3]
  inhibition: 64%
Trypanosoma cruzi [4]
  inhibition at 25 µM: 5.1%
[12]
  inhibition: 42%
[13]
  inhibition: 47%
[5]
  inhibition: 89%
[14]
  inhibition: 44%

## C=CCN1C(=O)C(CC(=O)O)S/C1=N\c1sc2c(c1C(=O)OC(C)C)CCCC2 (stereo not given)
[9]
  inhibition: 53%
Trypanosoma cruzi [1]
  inhibition at 10 µM: 47.2%
Cruzipain
  pIC50: 3.95
[3]
  inhibition: 52%
Trypanosoma cruzi [4]
  inhibition at 25 µM: 7.7%
[5]
  inhibition: 80%
[10]
  inhibition: 52.7%

## C=CCN1C(=O)C(C(=O)OCC)S/C1=N\c1sc2c(c1C(=O)OCC)CCCC2 (stereo not given)
Trypanosoma cruzi [1]
  inhibition at 10 µM: 30%
[3]
  inhibition: 18%
Trypanosoma cruzi [4]
  inhibition at 25 µM: 16.7%
[5]
  inhibition: 59%

## C=CCn1c(C)c(C(=O)OCC)s/c1=N\c1sc2c(c1C(=O)OC(C)C)CCCC2
Trypanosoma cruzi [1]
  inhibition at 10 µM: 39.2%
Trypanosoma cruzi [4]
  inhibition at 25 µM: 6.7%
[15]
  inhibition: 71%
[16]
  inhibition: 38%

## O=C(Cn1ccnc1[N+](=O)[O-])NCc1ccccc1 [BENZNIDAZOLE]
Trypanosoma cruzi [1]
  inhibition at 10 µM: 94.5%
Trypanosoma cruzi [4]
  inhibition at 25 µM: 100%
Trypanosoma cruzi [6]
  pIC50: 5.93

## C=CCN1C(=O)CS/C1=N\c1sc2c(c1C(=O)OC(C)C)CCCC2
Trypanosoma cruzi [1]
  inhibition at 10 µM: 4.03%
[3]
  inhibition: 45%
Trypanosoma cruzi [4]
  inhibition at 25 µM: 84.1%
Trypanosoma cruzi [17]
  pIC50: 4.99
[5]
  inhibition: 70%

## CC(C)OC(=O)c1c(/N=c2\scc(-c3ccccc3)n2-c2ccccc2)sc2c1CCCC2
Trypanosoma cruzi [1]
  inhibition at 10 µM: 59.5%
[2]
  viability at 24 h, 10 µM: > 50%
[3]
  inhibition: 13%
Trypanosoma cruzi [4]
  inhibition at 25 µM: 4.5%
[5]
  inhibition: 25%
Trypanosoma cruzi [6]
  pIC50: 5.22

## C=CCn1c(C)c(C(=O)OCC)s/c1=N\c1sc2c(c1C(=O)OCC)CCCC2
[9]
  inhibition: 33%
Trypanosoma cruzi [1]
  inhibition at 10 µM: 18.3%
Cruzipain
  pIC50: 4.07
[3]
  inhibition: 34%
Trypanosoma cruzi [4]
  inhibition at 25 µM: 7.1%
[5]
  inhibition: 82%
[10]
  inhibition: 29%

## CCOC(=O)c1c(/N=c2\scc(-c3ccccc3)n2-c2ccccc2)sc2c1CCCC2
Trypanosoma cruzi [1]
  inhibition at 10 µM: 23.6%
[11]
  inhibition: 16%
Trypanosoma cruzi [4]
  inhibition at 25 µM: 5.8%
[18]
  inhibition: 40%

## CCOC(=O)c1c(/N=C2\SCC(=O)N2c2ccccc2)sc2c1CCCC2
Trypanosoma cruzi [1]
  inhibition at 10 µM: 20.1%
[3]
  inhibition: 0%
Trypanosoma cruzi [4]
  inhibition at 25 µM: 3.2%
[5]
  inhibition: 17%
